Laboratory results: ChEMBL document CHEMBL3352173, “Optimization of pyrrolamide topoisomerase II inhibitors toward identification of an antibacterial clinical candidate (AZD5099)” (J Med Chem, 2014)
Converted amounts (≈) assume the structure as drawn.

What was measured:
Streptococcus pneumoniae = experiment: Antibacterial activity against Streptococcus pneumoniae by broth microdilution/CLSI method; type: functional; details: Streptococcus pneumoniae; read-out: MIC
Moraxella catarrhalis = experiment: Antimicrobial activity against Moraxella catarrhalis by broth microdilution/CLSI method; type: functional; details: Moraxella catarrhalis; read-out: MIC
Escherichia coli [1] = experiment: Antimicrobial activity against wild-type Escherichia coli Eco523 by broth microdilution/CLSI method; type: functional; details: Escherichia coli, Eco523; read-out: MIC
Escherichia coli [2] = experiment: Antimicrobial activity against Escherichia coli tolC- by broth microdilution/CLSI method; type: functional; details: Escherichia coli; read-out: MIC
[3] = Octanol-phosphate buffer distribution coefficient, log D of the compound at pH 7.4 by shake flask method; type: physicochemical
Staphylococcus aureus [4] = experiment: Antimicrobial activity against methicillin, quinolone-resistant Staphylococcus aureus by broth microdilution/CLSI method; type: functional; details: Staphylococcus aureus; read-out: MIC
DNA gyrase subunit B = DNA gyrase subunit B (Staphylococcus aureus, UniProt P0A0K8); experiment: Inhibition of ATPase activity of Staphylococcus aureus GyrB
DNA gyrase subunit B, sequence (P0A0K8 whole entry): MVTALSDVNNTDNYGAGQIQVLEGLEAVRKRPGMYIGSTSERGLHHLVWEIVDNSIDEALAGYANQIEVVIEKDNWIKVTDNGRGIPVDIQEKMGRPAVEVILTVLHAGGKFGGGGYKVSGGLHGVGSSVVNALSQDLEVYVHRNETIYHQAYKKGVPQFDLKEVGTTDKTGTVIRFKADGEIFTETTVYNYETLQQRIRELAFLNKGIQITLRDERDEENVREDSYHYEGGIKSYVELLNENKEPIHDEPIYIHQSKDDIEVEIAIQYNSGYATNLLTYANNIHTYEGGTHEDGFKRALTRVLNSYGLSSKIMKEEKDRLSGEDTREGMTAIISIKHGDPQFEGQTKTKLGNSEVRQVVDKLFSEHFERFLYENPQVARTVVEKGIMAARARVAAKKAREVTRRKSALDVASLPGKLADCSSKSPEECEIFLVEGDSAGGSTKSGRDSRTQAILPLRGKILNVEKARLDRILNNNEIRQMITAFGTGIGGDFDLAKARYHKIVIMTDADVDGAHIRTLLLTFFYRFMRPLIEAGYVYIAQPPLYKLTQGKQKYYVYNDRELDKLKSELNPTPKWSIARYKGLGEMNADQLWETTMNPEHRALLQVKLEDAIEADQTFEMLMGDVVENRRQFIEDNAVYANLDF
Method in brief: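 IC50 was determined against S. aureus GyrB in the routine screening assay. The enzyme concentration limits resolution below 10 nM.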

Staphylococcus aureus [5] = experiment: Antimicrobial activity against methicillin-sensitive Staphylococcus aureus by broth microdilution/CLSI method; type: functional; details: Staphylococcus aureus; read-out: MIC
[6] = Solubility of the compound; type: physicochemical
[7] = Ratio of MIC for methicillin, quinolone-resistant Staphylococcus aureus to fraction unbound in human plasma; type: ADME
Haemophilus influenzae = experiment: Antimicrobial activity against Haemophilus influenzae by broth microdilution/CLSI method; type: functional; details: Haemophilus influenzae; read-out: MIC
[8] = Clearance in rat at 10 mg/kg, iv; type: ADME, organism-based; design: dose 10 mg/kg, route intravenous; details: in vivo
Streptococcus pyogenes = experiment: Antimicrobial activity against Streptococcus pyogenes by broth microdilution/CLSI method; type: functional
[9] = Percentage unbound in human plasma; type: ADME, cell-free

| SMILES | MIC (Streptococcus pneumoniae) | MIC (Moraxella catarrhalis) | MIC (Escherichia coli [1]) | MIC (Escherichia coli [2]) | logD [3] | MIC (Staphylococcus aureus [4]) | IC50 (DNA gyrase subunit B) | MIC (Staphylococcus aureus [5]) | solubility [6] | Ratio [7] | MIC (Haemophilus influenzae) | clearance [8] | MIC (Streptococcus pyogenes) | fraction unbound [9] |
| --- | --- | --- | --- | --- | --- | --- | --- | --- | --- | --- | --- | --- | --- | --- |
| CO[C@H]1CN(c2nc(C(=O)O)cs2)CC[C@H]1NC(=O)c1[nH]c(C)c(Cl)c1Cl | 0.2 µg/mL (≈ 0.462 µM) | 0.05 µg/mL (≈ 0.115 µM) | > 8 µg/mL | 0.1 µg/mL (≈ 0.231 µM) | 0.25 | 0.32 µg/mL (≈ 0.738 µM) | < 10 nM | 0.2 µg/mL (≈ 0.462 µM) | 930 µM (≈ 403 µg/mL) | 15 | 0.1 µg/mL (≈ 0.231 µM) | 49 mL/min/kg | 0.035 µg/mL (≈ 0.0808 µM) | 0.022 |
| COCC(COC)(COC)NC(=O)c1nc(N2CC[C@@H](NC(=O)c3[nH]c(C)c(Cl)c3Cl)[C@@H](OC)C2)sc1C(=O)O | 0.016 µg/mL (≈ 0.0257 µM) | 0.008 µg/mL (≈ 0.0129 µM) | 29 µg/mL (≈ 46.6 µM) | 1.3 µg/mL (≈ 2.09 µM) | 1.9 | 0.031 µg/mL (≈ 0.0498 µM) | < 10 nM | 0.031 µg/mL (≈ 0.0498 µM) | 720 µM (≈ 448 µg/mL) | 0.66 | 0.15 µg/mL (≈ 0.241 µM) | 18 mL/min/kg | 0.016 µg/mL (≈ 0.0257 µM) | 0.047 |
| CNC(=O)c1nc(N2CC[C@@H](NC(=O)c3[nH]c(C)c(Cl)c3Cl)[C@@H](OC)C2)sc1C(=O)O | 0.016 µg/mL (≈ 0.0326 µM) | 0.011 µg/mL (≈ 0.0224 µM) | 18 µg/mL (≈ 36.7 µM) | 0.3 µg/mL (≈ 0.612 µM) | 1.3 | 0.063 µg/mL (≈ 0.128 µM) | < 10 nM | 0.063 µg/mL (≈ 0.128 µM) | 56 µM (≈ 27.5 µg/mL) | 3.15 | 0.14 µg/mL (≈ 0.285 µM) | 14 mL/min/kg | 0.013 µg/mL (≈ 0.0265 µM) | 0.02 |
| COc1cc(OC)nc(-c2nc(N3CC[C@@H](NC(=O)c4[nH]c(C)c(Cl)c4Cl)[C@@H](OC)C3)sc2C(=O)O)n1 | 0.016 µg/mL (≈ 0.028 µM) | 0.016 µg/mL (≈ 0.028 µM) | 32 µg/mL (≈ 56 µM) | 1 µg/mL (≈ 1.75 µM) | 1.7 | 0.05 µg/mL (≈ 0.0875 µM) | < 10 nM | 0.025 µg/mL (≈ 0.0437 µM) | – | 1.4 | 0.25 µg/mL (≈ 0.437 µM) | 6.3 mL/min/kg | 0.016 µg/mL (≈ 0.028 µM) | 0.036 |
| CO[C@H]1CN(c2nc(C(=O)NCC3(C)OCCO3)c(C(=O)O)s2)CC[C@H]1NC(=O)c1[nH]c(C)c(Cl)c1Cl | 0.016 µg/mL (≈ 0.0278 µM) | 0.016 µg/mL (≈ 0.0278 µM) | 11 µg/mL (≈ 19.1 µM) | 0.5 µg/mL (≈ 0.867 µM) | 1 | 0.084 µg/mL (≈ 0.146 µM) | < 10 nM | 0.063 µg/mL (≈ 0.109 µM) | 620 µM (≈ 357 µg/mL) | 2.6 | 0.11 µg/mL (≈ 0.191 µM) | 34 mL/min/kg | 0.016 µg/mL (≈ 0.0278 µM) | 0.032 |
| CO[C@H]1CN(c2nc(C)c(C(=O)O)s2)CC[C@H]1NC(=O)c1[nH]c(C)c(Cl)c1Cl | 0.013 µg/mL (≈ 0.0291 µM) | 0.008 µg/mL (≈ 0.0179 µM) | > 8 µg/mL | 0.25 µg/mL (≈ 0.559 µM) | 1.2 | 0.053 µg/mL (≈ 0.118 µM) | < 10 nM | 0.031 µg/mL (≈ 0.0693 µM) | 450 µM (≈ 201 µg/mL) | 2.9 | 0.072 µg/mL (≈ 0.161 µM) | 26 mL/min/kg | < 0.008 µg/mL | 0.018 |
| CO[C@H]1CN(c2nc(-c3ccncn3)c(C(=O)O)s2)CC[C@H]1NC(=O)c1[nH]c(C)c(Cl)c1Cl | < 0.06 µg/mL | < 0.06 µg/mL | 16 µg/mL (≈ 31.3 µM) | 0.5 µg/mL (≈ 0.978 µM) | 1.7 | 0.031 µg/mL (≈ 0.0606 µM) | < 10 nM | < 0.06 µg/mL | 350 µM (≈ 179 µg/mL) | 0.74 | 0.12 µg/mL (≈ 0.235 µM) | 3.8 mL/min/kg | < 0.06 µg/mL | 0.042 |
| CO[C@H]1CN(c2nc3cccc(C(=O)O)c3s2)CC[C@H]1NC(=O)c1[nH]c(C)c(Cl)c1Cl | 0.032 µg/mL (≈ 0.0662 µM) | < 0.001 µg/mL | 8 µg/mL (≈ 16.6 µM) | 0.25 µg/mL (≈ 0.517 µM) | 1.7 | 0.031 µg/mL (≈ 0.0641 µM) | < 10 nM | 0.031 µg/mL (≈ 0.0641 µM) | < 1 µM | > 31 | 0.031 µg/mL (≈ 0.0641 µM) | 60 mL/min/kg | – | < 0.01 |
| CO[C@H]1CN(c2nc(CN3CCOCC3)c(C(=O)O)s2)CC[C@H]1NC(=O)c1[nH]c(C)c(Cl)c1Cl (racemic) | 0.25 µg/mL (≈ 0.47 µM) | 1 µg/mL (≈ 1.88 µM) | 0.13 µg/mL (≈ 0.244 µM) | > 8 µg/mL | 1.4 | 2 µg/mL (≈ 3.76 µM) | < 10 nM | 2 µg/mL (≈ 3.76 µM) | > 1000 µM | 35 | 4 µg/mL (≈ 7.51 µM) | 0.25 mL/min/kg | 0.25 µg/mL (≈ 0.47 µM) | 0.057 |
| CO[C@H]1CN(c2nc(C(=O)NCC3OCCO3)c(C(=O)O)s2)CC[C@H]1NC(=O)c1[nH]c(C)c(Cl)c1Cl | 0.04 µg/mL (≈ 0.0711 µM) | 0.013 µg/mL (≈ 0.0231 µM) | > 8 µg/mL | 0.79 µg/mL (≈ 1.4 µM) | 0.76 | 0.1 µg/mL (≈ 0.178 µM) | < 10 nM | 0.063 µg/mL (≈ 0.112 µM) | 940 µM (≈ 529 µg/mL) | 3.6 | 0.1 µg/mL (≈ 0.178 µM) | 33 mL/min/kg | 0.02 µg/mL (≈ 0.0356 µM) | 0.028 |
| CO[C@H]1CN(c2nc(-c3nc(C)no3)c(C(=O)O)s2)CC[C@H]1NC(=O)c1[nH]c(C)c(Cl)c1Cl | < 0.06 µg/mL | < 0.06 µg/mL | 32 µg/mL (≈ 62.1 µM) | 0.5 µg/mL (≈ 0.97 µM) | 0.07 | 0.13 µg/mL (≈ 0.252 µM) | < 10 nM | 0.13 µg/mL (≈ 0.252 µM) | 630 µM (≈ 325 µg/mL) | 8.7 | 0.13 µg/mL (≈ 0.252 µM) | 110 mL/min/kg | < 0.06 µg/mL | 0.015 |
| COCn1ccnc1-c1nc(N2CC[C@@H](NC(=O)c3[nH]c(C)c(Cl)c3Cl)[C@@H](OC)C2)sc1C(=O)O | < 0.06 µg/mL | < 0.06 µg/mL | 16 µg/mL (≈ 29.4 µM) | 0.25 µg/mL (≈ 0.46 µM) | 0.24 | – | < 10 nM | < 0.06 µg/mL | 170 µM (≈ 92.4 µg/mL) | < 0.9 | 0.5 µg/mL (≈ 0.92 µM) | 27 mL/min/kg | < 0.06 µg/mL | 0.071 |
| CO[C@H]1CN(c2nc(C(C)=O)c(C(=O)O)s2)CC[C@H]1NC(=O)c1[nH]c(C)c(Cl)c1Cl | 0.02 µg/mL (≈ 0.0421 µM) | 0.02 µg/mL (≈ 0.0421 µM) | 30 µg/mL (≈ 63.1 µM) | 0.26 µg/mL (≈ 0.547 µM) | 0.36 | 0.063 µg/mL (≈ 0.133 µM) | < 10 nM | 0.063 µg/mL (≈ 0.133 µM) | 890 µM (≈ 423 µg/mL) | 3.7 | 0.15 µg/mL (≈ 0.316 µM) | 9.3 mL/min/kg | 0.02 µg/mL (≈ 0.0421 µM) | 0.019 |
| CO[C@H]1CN(c2nc(C(=O)NC3COC(C)(C)OC3)c(C(=O)O)s2)CC[C@H]1NC(=O)c1[nH]c(C)c(Cl)c1Cl | 0.016 µg/mL (≈ 0.0271 µM) | 0.008 µg/mL (≈ 0.0135 µM) | 14 µg/mL (≈ 23.7 µM) | 0.76 µg/mL (≈ 1.29 µM) | 1.2 | – | < 10 nM | < 0.06 µg/mL | > 1000 µM | < 1.8 | 0.16 µg/mL (≈ 0.271 µM) | 38 mL/min/kg | 0.016 µg/mL (≈ 0.0271 µM) | 0.036 |
| CO[C@H]1CN(c2nc(-c3cncc(OCCN(C)C)n3)c(C(=O)O)s2)CC[C@H]1NC(=O)c1[nH]c(C)c(Cl)c1Cl | 0.011 µg/mL (≈ 0.0184 µM) | – | 60 µg/mL (≈ 100 µM) | 0.23 µg/mL (≈ 0.384 µM) | 0.8 | 0.19 µg/mL (≈ 0.317 µM) | < 10 nM | 0.13 µg/mL (≈ 0.217 µM) | 770 µM (≈ 461 µg/mL) | 5.1 | 0.23 µg/mL (≈ 0.384 µM) | 9.6 mL/min/kg | 0.031 µg/mL (≈ 0.0518 µM) | 0.037 |
